In brackets after ≈: the same amount, converted by molar mass. Activity calls are given as the source filed them. The rule behind the calls is not given here.
What was measured:
Type in all cases: functional, cell-based
L5178Y [1] = assay: Cytotoxicity against mouse L5178Y cells by MTT assay
Procedure, shortened: (§1)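 MTT viability read-out on L5178Y, HeLa and PC12 cells over 0.1-10 µg/mL, with EC50 values given in µg/mL; a positive control was run alongside. Other details follow an earlier protocol.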

PC-12 [2] = assay: Cytotoxicity against rat PC12 cells by MTT assay; procedure, shortened: as §1
HeLa [3] = assay: Cytotoxicity against human HeLa cells by MTT assay; procedure, shortened: as §1
PC-12 [4] = assay: Cytotoxicity against rat PC12 cells at 0.1 to 10 ug/ml by MTT assay; procedure, shortened: as §1
L5178Y [5] = assay: Cytotoxicity against mouse L5178Y cells at 0.1 to 10 ug/ml by MTT assay; procedure, shortened: as §1
HeLa [6] = assay: Cytotoxicity against human HeLa cells at 0.1 to 10 ug/ml by MTT assay; procedure, shortened: as §1

Row | Structure (SMILES) | EC50 (L5178Y [1]) | EC50 (PC-12 [2]) | EC50 (HeLa [3]) | Activity (PC-12 [4]) | Activity (L5178Y [5]) | Activity (HeLa [6])
1 | CC1(C)CCC[C@@]2(C)[C@H]1[C@H](OC(=O)/C=C/C=C/C(=O)O)C=C1COC(=O)[C@@]12O | 5.3 µg/mL (≈ 13.6 µM) | > 10 µg/mL | > 10 µg/mL |  |  | 
2 | CC1(C)C[C@H](O)C[C@@]2(C)[C@H]1[C@H](O)C=C1COC(=O)[C@@]12O |  |  |  | inactive | inactive | inactive
3 | CC1=CC(=O)[C@H]2C(C)(C)[C@@H](O)CC[C@]2(C)[C@@]1(O)CO |  |  |  | inactive | inactive | inactive
4 | CC(O)C(O)/C=C/C=C/C(=O)O[C@@H]1C=C2COC(=O)[C@]2(O)[C@@]2(C)CCCC(C)(C)[C@H]12 (stereo in doubt; 8) |  |  |  | inactive | inactive | inactive
5 | C/C=C/C=C/C=C/C(=O)O[C@@H]1C=C2COC(=O)[C@]2(O)[C@@]2(C)CCCC(C)(C)[C@H]12 | 1.9 µg/mL (≈ 4.92 µM) | > 10 µg/mL | 7.5 µg/mL (≈ 19.4 µM) |  |  | 
6 | CC1=CC(=O)[C@H]2C(C)(C)[C@@H](O)CC[C@]2(C)[C@H]1CO |  |  |  | inactive | inactive | inactive
7 | CC1(C)CCC[C@@]2(C)[C@H]1[C@H](OC(=O)/C=C/C=C/C=O)C=C1COC(=O)[C@@]12O [USTUSOLATE E] | 0.6 µg/mL (≈ 1.6 µM) | 7.2 µg/mL (≈ 19.2 µM) | 5.9 µg/mL (≈ 15.8 µM) |  |  | 
8 | CC(O)C(O)/C=C/C=C/C(=O)O[C@@H]1C=C2COC(=O)[C@]2(O)[C@@]2(C)CCCC(C)(C)[C@H]12 (stereo in doubt; 9) |  |  |  | inactive | inactive | inactive
9 | CC1=CC(=O)[C@H]2C(C)(C)C[C@H](O)C[C@]2(C)[C@@]1(O)CO |  |  |  | inactive | inactive | inactive
10 | CC1=CC(=O)[C@H]2C(C)(C)C[C@H](O)C[C@]2(C)[C@H]1CO |  |  |  | inactive | inactive | inactive
